From ChEMBL document CHEMBL1155099, “Natural products in parallel synthesis: triazole libraries of nonactic acid” (2008)
Calls of active or inactive are those of the source.

Columns and labels:
Assay type in all cases: functional, organism-based
Pseudomonas aeruginosa = assay: Antibacterial activity against Pseudomonas aeruginosa at 1 mM by almar blue dye reduction assay
Method in brief: (§1)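 Single-point primary screen at 1 mM using Alamar Blue dye reduction as the growth read-out.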

Cryptococcus neoformans = assay: Antifungal activity against Cryptococcus neoformans at 1 mM by almar blue dye reduction assay; method in brief: as §1
Bacillus subtilis = assay: Antibacterial activity against Bacillus subtilis at 1 mM by almar blue dye reduction assay; method in brief: as §1
Saccharomyces cerevisiae = assay: Antifungal activity against Saccharomyces cerevisiae at 1 mM by almar blue dye reduction assay; method in brief: as §1
Staphylococcus aureus = assay: Antibacterial activity against Staphylococcus aureus at 1 mM by almar blue dye reduction assay; method in brief: as §1
Bacillus anthracis = assay: Antibacterial activity against Bacillus anthracis at 1mM by almar blue dye reduction assay
Escherichia coli = assay: Antibacterial activity against Escherichia coli at 1 mM by almar blue dye reduction assay; method in brief: as §1
Candida albicans = assay: Antifungal activity against Candida albicans at 1 mM by almar blue dye reduction assay; method in brief: as §1
Bacillus cereus = assay: Antibacterial activity against Bacillus cereus at 1 mM by almar blue dye reduction assay; method in brief: as §1

Measured: Activity

C[C@H](C[C@@H]1CC[C@H]([C@@H](C)C(=O)N2CCCC2)O1)n1cc(C#CCN2CCC(c3ccccc3)CC2)nn1
inactive: all assays above

CCN(CC)C(=O)[C@H](C)[C@H]1CC[C@@H](C[C@@H](C)n2cc(C#Cc3ccc(C(F)(F)F)cc3)nn2)O1
inactive: all assays above

C[C@H](CC1CCC([C@@H](C)C(=O)N2CCCC2)O1)n1cc(C#CCCCC#N)nn1 (single isomer, unassigned)
inactive: all assays above

C[C@H](C[C@@H]1CC[C@H]([C@@H](C)C(=O)N(C)Cc2ccccc2)O1)n1cc(C#CCOc2ccc(C(F)(F)F)cc2)nn1
inactive: all assays above

COCC#Cc1cn([C@H](C)C[C@@H]2CC[C@H]([C@@H](C)C(=O)NC(C)C)O2)nn1
inactive: all assays above

C[C@H](C[C@@H]1CC[C@H]([C@@H](C)C(=O)N(C)Cc2ccccc2)O1)n1cc(C#CCN2CCOCC2)nn1
inactive: all assays above

C[C@H](C[C@@H]1CC[C@H]([C@@H](C)C(=O)N2CCN(CC3CCCO3)CC2)O1)n1cc(C#Cc2ccccn2)nn1 (stereo partly drawn)
inactive: all assays above

CC(C)NC(=O)[C@H](C)[C@H]1CC[C@@H](C[C@@H](C)n2cc(C#CCc3ccccc3)nn2)O1
inactive: all assays above

C[C@H](C[C@@H]1CC[C@H]([C@@H](C)C(=O)N2CCCC2)O1)n1cc(C#CCOc2cccc(-c3ccccc3)c2)nn1
inactive: all assays above

CCN(CC)C(=O)[C@H](C)C1CCC(C[C@@H](C)n2cc(C#CCOC(=O)Nc3cccc(C)c3)nn2)O1 (single isomer, unassigned)
inactive: all assays above

CCN(CC)C(=O)[C@H](C)[C@H]1CC[C@@H](C[C@@H](C)n2cc(C#CCOC)nn2)O1
inactive: all assays above

C[C@H](C[C@@H]1CC[C@H]([C@@H](C)C(=O)N2CCN(CC3CCCO3)CC2)O1)n1cc(C#CCN(C)C)nn1 (stereo partly drawn)
inactive: all assays above

Cc1cccc(NC(=O)NCC#Cc2cn([C@H](C)CC3CCC([C@@H](C)C(=O)NC(C)C)O3)nn2)c1 (single isomer, unassigned)
inactive: all assays above

C[C@H](C[C@@H]1CC[C@H]([C@@H](C)C(=O)N2CCCC2)O1)n1cc(C#Cc2ccc(Oc3ccccc3)cc2)nn1
inactive: all assays above

CCC(=O)OCC#Cc1cn([C@H](C)CC2CCC([C@@H](C)C(=O)N(C)Cc3ccccc3)O2)nn1 (single isomer, unassigned)
inactive: all assays above

Cc1cccc(NC(=O)NCC#Cc2cn([C@H](C)CC3CCC([C@@H](C)C(=O)N4CCCC4)O3)nn2)c1 (single isomer, unassigned)
inactive: all assays above

C[C@H](C[C@@H]1CC[C@H]([C@@H](C)C(=O)N(C)Cc2ccccc2)O1)n1cc(C#Cc2ccc(-c3ccccc3)cc2)nn1
inactive: all assays above
